ChEMBL document CHEMBL4145683, “Total Synthesis and Structure-Activity Relationships Study of Odilorhabdins, a New Class of Peptides Showing Potent Antibacterial Activity” (J Med Chem, 2018)
Converted amounts (≈) assume the structure as drawn. Non-standard residues stand in square brackets, D forms with d. Residues, ends and D or L forms follow the SMILES beside them. *: point of attachment. Dab(3S-OH) = NC[C@H](O)[C@H](N)C(=O)O; ΔZArg = N=C(N)NCC/C=C(\N)C(=O)O; dOrn = NCCC[C@@H](N)C(=O)O; Abu = CC[C@H](N)C(=O)O; NH(CH2)4NH2 = NCCCCN*

Experiments:
Klebsiella pneumoniae = test: Antimicrobial activity against Klebsiella pneumoniae ATCC 43816 by broth microdilution method; format: functional; conditions: Klebsiella pneumoniae, ATCC 43816; read-out: MIC
Procedure, shortened: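 Broth microdilution MIC per CLSI M07-A10, with inoculum prepared by direct colony suspension. Reference strains were from ATCC and NCTC.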

Escherichia coli [1] = test: Inhibition of bacterial protein synthesis in cell-free Escherichia coli incubated for 1 hr and measured for every 20 mins by bacterial cell-free transcription-translation assay; format: functional
Procedure, shortened: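 E. coli cell-free coupled transcription-translation used a GFP gene in pEXP5-CT as template, started with 1 μg plasmid in 50 μL reactions. Feed buffer was added at 30 min, with incubation at 30 °C. Fluorescence (ex 475/em 520 nm) was read every 20 min. IC50 was taken at 1 h after feed addition from a four-parameter log(inhibitor)–response fit. Duplicates.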

Escherichia coli [2] = test: microbe, parasite or virus in culture; conditions: ATCC 25922

Compound	MIC (Klebsiella pneumoniae)	IC50 (Escherichia coli [1]; Escherichia coli)	MIC (Escherichia coli [2])	IC50 (Escherichia coli [1])
N=C(N)NCC/C=C(\NC(=O)[C@H](CCCCN)NC(=O)[C@H](Cc1cnc[nH]1)NC(=O)[C@@H]1CCCN1C(=O)[C@@H](CCCN)NC(=O)CNC(=O)[C@@H](N)[C@@H](O)CN)C(=O)N[C@@H](CCCCN)C(=O)NCCCCN	> 64 µg/mL	> 40000 nM	> 64 µg/mL	–
C[C@H](NC(=O)[C@H](Cc1cnc[nH]1)NC(=O)[C@@H]1CCCN1C(=O)[C@@H](CCCN)NC(=O)CNC(=O)[C@@H](NC(=O)[C@@H](NC(=O)[C@@H](N)CCCCN)[C@@H](O)CN)[C@@H](O)CN)C(=O)N/C(=C\CCNC(=N)N)C(=O)N[C@@H](CCCCN)C(=O)NCCCCN	4 µg/mL (≈ 3.31 µM)	1850 nM	16 µg/mL (≈ 13.3 µM)	–
NCCCC[C@H](NC(=O)[C@H](Cc1cnc[nH]1)NC(=O)[C@@H]1CCCN1C(=O)[C@@H](CCCN)NC(=O)CNC(=O)[C@@H](NC(=O)[C@@H](NC(=O)[C@@H](N)CCCCN)[C@@H](O)CN)[C@@H](O)CN)C(=O)O	> 64 µg/mL	10000 nM	> 64 µg/mL	–
C[C@H](NC(=O)[C@@H](N)CCCCN)C(=O)N[C@H](C(=O)NCC(=O)N[C@H](CCCN)C(=O)N1CCC[C@H]1C(=O)N[C@@H](Cc1cnc[nH]1)C(=O)N[C@@H](CCCCN)C(=O)N/C(=C\CCNC(=N)N)C(=O)N[C@@H](CCCCN)C(=O)NCCCCN)[C@@H](O)CN	> 64 µg/mL	4500 nM	> 64 µg/mL	–
C[C@@H](NC(=O)CNC(=O)[C@@H](NC(=O)[C@@H](NC(=O)[C@@H](N)CCCCN)[C@@H](O)CN)[C@@H](O)CN)C(=O)N1CCC[C@H]1C(=O)N[C@@H](Cc1cnc[nH]1)C(=O)N[C@@H](CCCCN)C(=O)N/C(=C\CCNC(=N)N)C(=O)N[C@@H](CCCCN)C(=O)NCCCCN	> 64 µg/mL	> 40000 nM	> 64 µg/mL	–
N=C(N)NCC/C=C(\NC(=O)[C@H](CCCCN)NC(=O)[C@H](Cc1cnc[nH]1)NC(=O)[C@@H]1CCCN1C(=O)[C@@H](CCCN)NC(=O)CNC(=O)[C@@H](NC(=O)[C@H](CO)NC(=O)[C@@H](N)CCCCN)[C@@H](O)CN)C(=O)N[C@@H](CCCCN)C(=O)NCCCCN	> 64 µg/mL	> 40000 nM	> 64 µg/mL	–
NCCCC[C@H](N)C(=O)N[C@H](C(=O)N[C@H](C(=O)NCC(=O)N[C@H](CCCN)C(=O)N1CCC[C@H]1C(=O)N[C@@H](Cc1cnc[nH]1)C(=O)O)[C@@H](O)CN)[C@@H](O)CN	> 64 µg/mL	9600 nM	> 64 µg/mL	–
N=C(N)NCC/C=C(\NC(=O)[C@H](CCCCN)NC(=O)[C@H](Cc1cnc[nH]1)NC(=O)[C@@H]1CCCN1C(=O)[C@@H](CCCN)NC(=O)CNC(=O)[C@@H](NC(=O)[C@@H](N)[C@@H](O)CN)[C@@H](O)CN)C(=O)N[C@@H](CCCCN)C(=O)NCCCCN	> 64 µg/mL	> 40000 nM	> 64 µg/mL	–
C[C@H](O)[C@H](NC(=O)[C@@H](N)CCCCN)C(=O)N[C@H](C(=O)NCC(=O)N[C@H](CCCN)C(=O)N1CCC[C@H]1C(=O)N[C@@H](Cc1cnc[nH]1)C(=O)N[C@@H](CCCCN)C(=O)N/C(=C\CCNC(=N)N)C(=O)N[C@@H](CCCCN)C(=O)NCCCCN)[C@@H](O)CN	> 64 µg/mL	> 40000 nM	> 64 µg/mL	–
C/C=C(\NC(=O)[C@H](CCCCN)NC(=O)[C@H](Cc1cnc[nH]1)NC(=O)[C@@H]1CCCN1C(=O)[C@@H](CCCN)NC(=O)CNC(=O)[C@@H](NC(=O)[C@@H](NC(=O)[C@@H](N)CCCCN)[C@@H](O)CN)[C@@H](O)CN)C(=O)N[C@@H](CCCCN)C(=O)NCCCCN	8 µg/mL (≈ 6.7 µM)	830 nM	16 µg/mL (≈ 13.4 µM)	–
C[C@H](N)C(=O)N[C@H](C(=O)N[C@H](C(=O)NCC(=O)N[C@H](CCCN)C(=O)N1CCC[C@H]1C(=O)N[C@@H](Cc1cnc[nH]1)C(=O)N[C@@H](CCCCN)C(=O)N/C(=C\CCNC(=N)N)C(=O)N[C@@H](CCCCN)C(=O)NCCCCN)[C@@H](O)CN)[C@@H](O)CN (H-A[Dab(3S-OH)][Dab(3S-OH)]G[dOrn]PHK[ΔZArg]K-{NH(CH2)4NH2})	8 µg/mL (≈ 6.63 µM)	730 nM	16 µg/mL (≈ 13.3 µM)	–
N=C(N)NCC/C=C(\NC(=O)[C@H](CCCCN)NC(=O)[C@H](Cc1cnc[nH]1)NC(=O)[C@@H]1CCCN1C(=O)[C@@H](CCCN)NC(=O)CNC(=O)CNC(=O)[C@@H](NC(=O)[C@@H](N)CCCCN)[C@@H](O)CN)C(=O)N[C@@H](CCCCN)C(=O)NCCCCN (H-K[Dab(3S-OH)]GG[dOrn]PHK[ΔZArg]K-{NH(CH2)4NH2})	8 µg/mL (≈ 6.64 µM)	1060 nM	8 µg/mL (≈ 6.64 µM)	–
N=C(N)NCC/C=C(\NC(=O)[C@H](CCCCN)NC(=O)[C@H](Cc1cnc[nH]1)NC(=O)[C@@H]1CCCN1C(=O)[C@@H](CCCN)NC(=O)CNC(=O)[C@H](CO)NC(=O)[C@@H](NC(=O)[C@@H](N)CCCCN)[C@@H](O)CN)C(=O)N[C@@H](CCCCN)C(=O)NCCCCN (H-K[Dab(3S-OH)]SG[dOrn]PHK[ΔZArg]K-{NH(CH2)4NH2})	4 µg/mL (≈ 3.24 µM)	660 nM	4 µg/mL (≈ 3.24 µM)	–
CC(C)[C@H](NC(=O)[C@@H](NC(=O)[C@@H](N)CCCCN)[C@@H](O)CN)C(=O)NCC(=O)N[C@H](CCCN)C(=O)N1CCC[C@H]1C(=O)N[C@@H](Cc1cnc[nH]1)C(=O)N[C@@H](CCCCN)C(=O)N/C(=C\CCNC(=N)N)C(=O)N[C@@H](CCCCN)C(=O)NCCCCN (H-K[Dab(3S-OH)]VG[dOrn]PHK[ΔZArg]K-{NH(CH2)4NH2})	2 µg/mL (≈ 1.6 µM)	800 nM	4 µg/mL (≈ 3.21 µM)	–
CC[C@H](NC(=O)[C@@H](NC(=O)[C@@H](N)CCCCN)[C@@H](O)CN)C(=O)NCC(=O)N[C@H](CCCN)C(=O)N1CCC[C@H]1C(=O)N[C@@H](Cc1cnc[nH]1)C(=O)N[C@@H](CCCCN)C(=O)N/C(=C\CCNC(=N)N)C(=O)N[C@@H](CCCCN)C(=O)NCCCCN (H-K[Dab(3S-OH)][Abu]G[dOrn]PHK[ΔZArg]K-{NH(CH2)4NH2})	4 µg/mL (≈ 3.24 µM)	730 nM	4 µg/mL (≈ 3.24 µM)	–
C[C@H](NC(=O)[C@@H](CCCN)NC(=O)CNC(=O)[C@@H](NC(=O)[C@@H](NC(=O)[C@@H](N)CCCCN)[C@@H](O)CN)[C@@H](O)CN)C(=O)N[C@@H](Cc1cnc[nH]1)C(=O)N[C@@H](CCCCN)C(=O)N/C(=C\CCNC(=N)N)C(=O)N[C@@H](CCCCN)C(=O)NCCCCN (H-K[Dab(3S-OH)][Dab(3S-OH)]G[dOrn]AHK[ΔZArg]K-{NH(CH2)4NH2})	32 µg/mL (≈ 25.8 µM)	2410 nM	16 µg/mL (≈ 12.9 µM)	–
C[C@H](NC(=O)[C@@H]1CCCN1C(=O)[C@@H](CCCN)NC(=O)CNC(=O)[C@@H](NC(=O)[C@@H](NC(=O)[C@@H](N)CCCCN)[C@@H](O)CN)[C@@H](O)CN)C(=O)N[C@@H](CCCCN)C(=O)N/C(=C\CCNC(=N)N)C(=O)N[C@@H](CCCCN)C(=O)NCCCCN (H-K[Dab(3S-OH)][Dab(3S-OH)]G[dOrn]PAK[ΔZArg]K-{NH(CH2)4NH2})	8 µg/mL (≈ 6.68 µM)	390 nM	8 µg/mL (≈ 6.68 µM)	–
C[C@H](NC(=O)[C@H](CCCCN)NC(=O)[C@H](Cc1cnc[nH]1)NC(=O)[C@@H]1CCCN1C(=O)[C@@H](CCCN)NC(=O)CNC(=O)[C@@H](NC(=O)[C@@H](NC(=O)[C@@H](N)CCCCN)[C@@H](O)CN)[C@@H](O)CN)C(=O)N[C@@H](CCCCN)C(=O)NCCCCN (H-K[Dab(3S-OH)][Dab(3S-OH)]G[dOrn]PHKAK-{NH(CH2)4NH2})	64 µg/mL (≈ 54.2 µM)	2400 nM	> 64 µg/mL	–
N=C(N)NCCC[C@H](NC(=O)[C@H](CCCCN)NC(=O)[C@H](Cc1cnc[nH]1)NC(=O)[C@@H]1CCCN1C(=O)[C@@H](CCCN)NC(=O)CNC(=O)[C@@H](NC(=O)[C@@H](NC(=O)[C@@H](N)CCCCN)[C@@H](O)CN)[C@@H](O)CN)C(=O)N[C@@H](CCCCN)C(=O)NCCCCN (H-K[Dab(3S-OH)][Dab(3S-OH)]G[dOrn]PHKRK-{NH(CH2)4NH2})	8 µg/mL (≈ 6.32 µM)	1530 nM	32 µg/mL (≈ 25.3 µM)	–
N=C(N)NCCC[C@@H](NC(=O)[C@H](CCCCN)NC(=O)[C@H](Cc1cnc[nH]1)NC(=O)[C@@H]1CCCN1C(=O)[C@@H](CCCN)NC(=O)CNC(=O)[C@@H](NC(=O)[C@@H](NC(=O)[C@@H](N)CCCCN)[C@@H](O)CN)[C@@H](O)CN)C(=O)N[C@@H](CCCCN)C(=O)NCCCCN (H-K[Dab(3S-OH)][Dab(3S-OH)]G[dOrn]PHK[dR]K-{NH(CH2)4NH2})	16 µg/mL (≈ 12.6 µM)	980 nM	16 µg/mL (≈ 12.6 µM)	–
O=C(N[C@H](CO)[C@H](O)c1ccc([N+](=O)[O-])cc1)C(Cl)Cl [CHLORAMPHENICOL]	–	7740 nM	–	–
CC[C@H]1OC(=O)[C@H](C)[C@@H](O[C@H]2C[C@@](C)(OC)[C@@H](O)[C@H](C)O2)[C@H](C)[C@@H](O[C@@H]2O[C@H](C)C[C@H](N(C)C)[C@H]2O)[C@](C)(O)C[C@@H](C)C(=O)[C@H](C)[C@@H](O)[C@]1(C)O [ERYTHROMYCIN]	–	2120 nM	–	–
CN[C@@H]1[C@H](O)[C@H](NC)[C@H]2O[C@@]3(O)C(=O)C[C@@H](C)O[C@H]3O[C@@H]2[C@H]1O [SPECTINOMYCIN]	–	990 nM	–	–
GENTAMICIN	–	–	–	310 nM
